Laboratory results published in paper PMC8095719 (Science translational medicine, 2020).
Like-named read-outs stand apart in the source and are kept apart here.

How the values were obtained:
[1] = tested on: mouse hippocampal slices (CA1 fEPSP); settings: previous studies; cited from earlier work
[2] = plasma, CSF and brain pharmacokinetics in C57BL/6 mice; type: in vivo, mouse; settings: 30 mg/kg ip; for brain entry after in vivo dosing: confirmed by hippocampal APP phosphorylation and LTD
Outline: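 Male C57BL/6 mice received a single 30 mg/kg ip dose. Blood was taken into K2-EDTA from three mice per time point, and plasma was stored below −70°C. CSF and brain were sampled at 0.08, 0.5, 1, 2, 4, 8 and 24 h. Brains were rinsed in PBS pH 7.4 and homogenised in ice-cold PBS to three times brain weight before analysis.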

mouse hippocampal slices = assay: metabolic labeling of protein synthesis in hippocampal slices; type: cell-based
Outline: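 Hippocampal slices (500 μm) came from male P28–P32 Fmr1−/y and WT littermates and were kept in oxygenated aCSF at 32.5°C. Compound was applied at 10 μM. Slices were labelled with [35S]Met/Cys for 30 min, then proteins were TCA-precipitated and counted by scintillation. Counts per minute per μg protein were normalised to the labelling aCSF and expressed as percent WT. Analysis was two-way ANOVA for genotype × treatment.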

β-catenin = assay: Western blot of β-catenin in SH-SY5Y cultured cells; type: cell-based; settings: 10 μM, 24 hours
GSK3β [3] = settings: cited from earlier work; for IC50: read-out: biochemical IC50 against GSK3β, reported values
[4] = tested on: T668 of amyloid precursor protein (APP); assay: Western blot of APP phosphorylation in dorsal hippocampus after in vivo dosing; set-up: species or system mouse; settings: Fmr1^−/y mice, five days
[5] = tested on: CRMP2 phosphorylation (p-CRMP2); assay: Western blot of CRMP2 phosphorylation in SH-SY5Y cultured cells; type: cell-based; settings: 10 μM
GSK3α [6] = settings: read-out: cellular EC50 against GSK3α; HEK293 cells; cited from earlier work
GSK3β [7] = settings: cited from earlier work; for EC50: read-out: cellular EC50 against GSK3β, HEK293 cells
[8] = tested on: mouse hippocampal slices (CA1 fEPSP); assay: NMDAR-dependent LTD and synaptic transmission in hippocampal slices; type: cell-based; settings: for NMDAR-dependent LTD, acute application: wild-type hippocampal slices, 10 μM, LFS 900 pulses at 3 Hz
[9] = tested on: mouse hippocampal slices (CA1 fEPSP); assay: mGluR-dependent LTD; type: cell-based; settings: DHPG 100 μM, 5 min
Fmr1^−/y mice [10] = assay: audiogenic seizure; type: in vivo, mouse; settings: for AGS incidence, chronic dosing: 30 mg/kg ip daily for five days
Outline: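 Male Fmr1−/y mice were housed on static racks to avoid auditory desensitisation. Doses were 30 mg/kg ip in 10% DMSO/45% PEG 400/45% saline. Acute: one injection 1–2 h before alarm exposure in a separate room. Chronic: four daily injections plus a fifth 1–2 h before testing. The mGluR5 antagonist comparator was given as three doses every 48 h. Incidence was compared by two-tailed Fisher's exact test.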

[11] = tested on: layer 5 of the visual cortex slices; assay: evoked and spontaneous spiking in visual cortex slices; type: cell-based, mouse; settings: 10 μM
Outline: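 Visual cortex slices (350 μm) came from P16–P21 male WT and Fmr1−/y mice, cut in ice-cold sucrose solution. Recovery was 30 min at 32°C, then 2.5 h at room temperature in modified aCSF. White matter was stimulated with 0.2 ms pulses every 30 s at 35–80 μA, with extracellular recording in layer 5. Recording ran 30 min in vehicle (60 trials), then 30 min with 10 μM compound from 50 mM DMSO stock. Analysis was two-way repeated-measures ANOVA with Bonferroni post hoc.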

GSK3α [12] = settings: read-out: biochemical IC50 against GSK3α; reported values; cited from earlier work
Fmr1^−/y mice [13] = settings: 30 mg/kg ip chronic, over 48 hours
wild-type mice = assay: MK-801–induced hyperlocomotion; type: in vivo, mouse; settings: MK-801 0.3 mg/kg
GSK3 = settings: lithium treatment in patients with bipolar disorder; cited from earlier work
Fmr1^−/y mice [14] = settings: cited from earlier work
Fmr1^−/y mice [15] = settings: chronic dietary treatment; cited from earlier work
T514 of CRMP2 = assay: Western blot of CRMP2 phosphorylation in dorsal hippocampus after in vivo dosing; set-up: species or system mouse; settings: Fmr1^−/y mice, five days dosing
[16] = Fmr1^−/y hippocampal slices, 10 μM
[17] = Fmr1^−/y mice, 30 mg/kg ip, 1 hour before stimulus
[18] = Fmr1^−/y visual cortical slices
[19] = wild-type visual cortical slices

## Cc1c[nH]c(-c2cnc(NCCNc3ccc(C#N)cn3)nc2-c2ccc(Cl)cc2Cl)n1 [CHIR99021]
[1]
  NMDAR-dependent LTD: reliably inhibit LTD

## CC(C)(C)CC1=C2C(=NC3=C(C(=O)CC(C)(C)C3)[C@@]2(C)c2ccccc2)NN1 [BRD3731, (S)-4,7,7-trimethyl-3-neopentyl-4-phenyl-1,2,4,6,7,8-hexahydro-5H-pyrazolo[3,4-b]quinolin-5-one]
[2]
  time of peak brain concentration after injection: 60 min
  brain entry after in vivo dosing: successfully entered the brain
Mouse hippocampal slices; [16]
  basal protein synthesis: had no effect
β-catenin
  effect on β-catenin: no effect on β-catenin
GSK3β [3]; purified enzymes
  selectivity for GSK3β: about 10 fold
GSK3β [3]
  IC50: 15 nM
[4]; 30 mg/kg ip QD
  APP phosphorylation (T668) in dorsal hippocampus: reduced APP phosphorylation
[5]
  CRMP2 phosphorylation (p-CRMP2): decrease of CRMP2 phosphorylation
GSK3α [6]
  EC50: > 20000 nM
GSK3β [7]
  EC50: 3300 nM
[8]; 30 mg/kg ip daily for five days, slices 1 hour after last injection
  NMDAR-dependent LTD ex vivo after chronic dosing in vivo: inhibited NMDAR-dependent LTD
[8]
  NMDAR-dependent LTD, acute application: strongly inhibited LTD
[9]; Fmr1^−/y hippocampal slices
  mGluR-dependent LTD: but not BRD3731, blocked induction of LTD
[9]; wild-type hippocampal slices
  mGluR-dependent LTD: but not BRD3731, blocked induction of LTD
Fmr1^−/y mice [10]; Fmr1^−/y mice
  AGS incidence, chronic dosing: has no effect on AGS incidence
Fmr1^−/y mice [10]; [17]
  AGS incidence, acute dosing: no significant reduction in seizure activity
Fmr1^−/y mice [10]; wild-type mice, 30 mg/kg ip
  AGS incidence, acute dosing: did not affect seizure incidence
[11]; [18]
  number of evoked action potentials: did not alter activity
  number of spontaneous action potentials: does not reduce spontaneous hyperactivity
[11]; [19]
  number of evoked action potentials: did not alter activity
GSK3α [12]
  IC50: 215 nM

## CC[C@]1(c2ccccc2)C2=CNNC2=NC2=C1C(=O)CC(C)(C)C2 [BRD0705, (S)-4-ethyl-7,7-dimethyl-4-phenyl-1,2,4,6,7,8-hexahydro-5H-pyrazolo[3,4-b]quinolin-5-one]
[2]
  brain entry after in vivo dosing: successfully entered the brain
Mouse hippocampal slices; [16]
  basal protein synthesis: reduced elevated protein synthesis
Mouse hippocampal slices; wild-type hippocampal slices, 10 μM, CDPPB 10 μM
  CDPPB (mGluR5)-stimulated protein synthesis: blocked the elevation in protein synthesis
Mouse hippocampal slices; wild-type mice
  basal protein synthesis: no effect on basal protein synthesis
β-catenin
  effect on β-catenin: no effect on β-catenin
Fmr1^−/y mice [13]
  inhibitory avoidance memory acquisition and extinction: exhibited normal memory acquisition and extinction
GSK3β [3]
  IC50: […]
[4]; 30 mg/kg ip QD
  APP phosphorylation (T668) in dorsal hippocampus: reduced APP phosphorylation
[5]
  CRMP2 phosphorylation (p-CRMP2): decrease of CRMP2 phosphorylation
GSK3β [7]
  EC50: […]
GSK3β [7]; read-out: cellular IC50 against GSK3β, HEK cells
  IC50: […]
[8]
  NMDAR-dependent LTD, acute application: blocked low-frequency stimulation–induced LTD
[8]; wild-type mice
  synaptic transmission: no effect
[9]; Fmr1^−/y hippocampal slices
  mGluR-dependent LTD: blocked induction of LTD
[9]; wild-type hippocampal slices
  mGluR-dependent LTD: blocked induction of LTD
wild-type mice; 30 mg/kg ip
  effect of pretreatment on MK-801–induced hyperlocomotion: had no effect on the behavioral response to MK-801
Fmr1^−/y mice [10]; Fmr1^−/y mice
  AGS incidence, chronic dosing: no apparent loss of efficacy
Fmr1^−/y mice [10]; [17]
  AGS incidence, acute dosing: significant reduction in seizure incidence
Fmr1^−/y mice [10]; wild-type mice, 30 mg/kg ip
  AGS incidence, acute dosing: had no effect on seizure incidence
[11]; [18]
  number of evoked action potentials: significantly reduced the number of action potentials
  number of spontaneous action potentials: significantly reduced the number of spontaneous action potentials
[11]; [19]
  number of evoked action potentials: had no effect on WT visual cortical slices

## Cc1nc(C#Cc2cccnc2)cs1 [MTEP, 3-[(2-methyl-1,3-thiazol-4-yl)ethynyl]-pyridine, reference compound]
wild-type mice; 10 mg/kg ip
  effect of pretreatment on MK-801–induced hyperlocomotion: potentiated MK-801–induced hyperlocomotion

## N#Cc1cccc(C(=O)Nc2cc(-c3ccccc3)nn2-c2ccccc2)c1 [CDPPB, 3-cyano-N-(1,3-diphenyl-1H-pyrazol-5-yl) benzamide, reference compound]
Mouse hippocampal slices; wild-type hippocampal slices, 10 μM, versus vehicle
  protein synthesis on mGluR5 stimulation: significantly increased protein synthesis

## [Cl-].[Li+] [lithium, lithium chloride]
GSK3
  inhibition of total GSK3 protein: < 75%
[4]; 60 mg/kg ip twice daily
  APP phosphorylation (T668) in dorsal hippocampus: reduced APP phosphorylation
Fmr1^−/y mice [14]
  AGS protection: protect Fmr1^−/y mice from AGS
  AGS, daily injections over 5 days: effectively reduce AGS
Fmr1^−/y mice [15]
  rates of cerebral protein synthesis: reduces elevated rates of cerebral protein synthesis
T514 of CRMP2
  phosphorylation of T514 of CRMP2 in hippocampus in vivo: not changed
[1]
  NMDAR-dependent LTD: reliably inhibit LTD

## Cc1nc(C#Cc2ccnc(Cl)c2)c(C)n1-c1ccc(OC(F)(F)F)cc1 [CTEP, 2-chloro-4-((2,5-dimethyl-1-(4-(trifluoromethoxy)phenyl)-1H-imidazol-4-yl)ethynyl) pyridine, reference compound]
Fmr1^−/y mice [10]; Fmr1^−/y mice, 2 mg/kg ip
  AGS incidence, acute dosing: significantly reduced the incidence of AGS
Fmr1^−/y mice [10]; Fmr1^−/y mice, three consecutive doses over 5 days, 2 mg/kg ip
  AGS protection after chronic dosing: protection was completely lost

## CC1(C)CC(=O)C2=C(C1)N=C1NNC(C3CC3)=C1[C@]2(C)c1ccccc1 [BRD0320, (S)-3-cyclopropyl-4,7,7-trimethyl-4-phenyl-1,2,4,6,7,8-hexahydro-5H-pyrazolo[3,4-b]quinolin-5-one]
β-catenin
  effect on β-catenin: increase in β-catenin
Fmr1^−/y mice [10]; [17]
  AGS incidence, acute dosing: ameliorates AGS incidence

## O=C1NC(=O)C(c2ccccc2[N+](=O)[O-])=C1Nc1ccc(O)c(Cl)c1 [SB415286]
[1]
  NMDAR-dependent LTD: reliably inhibit LTD

## Cc1cccc(C#Cc2ccccc2)n1 [MPEP]
Fmr1^−/y mice [14]
  suppression of AGS after chronic dosing (tolerance): greatly reduced after chronic dosing

## O=C1Cc2c([nH]c3ccc(Br)cc23)-c2ccccc2N1 [kenpaullone]
[1]
  NMDAR-dependent LTD: reliably inhibit LTD
